{"data": "Measurements pooled from the literature", "Cnr2": "Cannabinoid receptor 2 (Cnr2, Mus musculus, UniProt P47936)", "G protein-coupled receptor 88": "G protein-coupled receptor 88 (Homo sapiens, UniProt Q9GZN0)", "note": "Protocols differ between the studies behind these lines."}
{"Compound": "CCOC(=O)C(CC)(CCCSCCOCCOCCOCCOCCNC(=O)OC(C)(C)C)NC(=O)c1ccc(C2CC2)c(Cc2ccc(F)cc2)n1 (centres unmarked)", "target": "Cnr2", "assay": "cAMP, agonist", "quantity": "Emax", "result": "84%"}
{"Compound": "C#Cc1n[nH]c2c(-c3cn([C@@H](C)c4ccccn4)c(=O)[nH]c3=O)cc(F)cc12", "target": "Protein kinase C theta type (PRKCQ, Homo sapiens, UniProt Q04759)", "assay": "enzyme activity, inhibitor", "setting": "0.1 µM", "quantity": "inhibition", "result": "13.6%"}
{"Compound": "COc1ncccc1-c1cnn2ccc(N3CCN(C(=O)OC(C)C)CC3)nc12", "target": "Cyclin-dependent kinase 13 (CDK13, Homo sapiens, UniProt Q14004)", "assay": "binding, competition with immobilised ligand", "setting": "1 µM", "quantity": "remaining binding", "result": "95%"}
{"Compound": "CC[C@H](C)COc1ccc([C@@H](CO)C(=O)N[C@H](C)c2ccccc2)cc1", "target": "G protein-coupled receptor 88", "assay": "cAMP, agonist, TR-FRET", "quantity": "Emax", "result": "88%"}
{"Compound": "Cc1nn(C)cc1-c1nc2c(N3CCN(Cc4ccc(Cl)cc4)CC3)c(Cl)cnc2[nH]1", "target": "5'-AMP-activated protein kinase catalytic subunit alpha-1 (PRKAA1, Homo sapiens, UniProt Q13131)", "assay": "binding, competition with immobilised ligand", "setting": "1 µM", "quantity": "remaining binding", "result": "2.4%"}
{"Compound": "CCCCCOc1ccc([C@@H](CO)C(=O)N[C@H](C)c2ccccc2)cc1", "target": "G protein-coupled receptor 88", "assay": "cAMP, agonist, TR-FRET", "test system": "CHO", "quantity": "Emax", "result": "103%"}
{"Compound": "CC(C)C[C@H](NC(=O)[C@H]1O[C@@H]1C(=O)O)C(=O)NCCCCN=C(N)N", "target": "Procathepsin L (CTSL, Homo sapiens, UniProt P07711)", "assay": "enzyme activity, inhibitor", "setting": "500 pM", "quantity": "inhibition", "result": "13%"}
{"Compound": "Cn1cc(-c2cccc(N3CCc4c(sc5c4CC(C)(C)C5)C3=O)c2CO)cc(Nc2ccncn2)c1=O", "target": "Platelet-derived growth factor receptor alpha (PDGFRA, Homo sapiens, UniProt P16234, T674I)", "assay": "enzyme activity, inhibitor", "setting": "1 µM", "quantity": "inhibition", "result": "-4%"}
{"Compound": "Nc1ncc(-c2nc(N3CCOCC3)nc(N3CCOCC3)n2)c(C(F)F)n1", "target": "Mitogen-activated protein kinase kinase kinase kinase 5 (MAP4K5, Homo sapiens, UniProt Q9Y4K4)", "assay": "binding, competition with immobilised ligand", "setting": "10 µM", "quantity": "remaining binding", "result": "100%"}
{"Compound": "CCC[C@@H](C)COc1ccc([C@@H](CO)C(=O)N[C@H](C)c2ccccc2)cc1", "target": "G protein-coupled receptor 88", "assay": "cAMP, agonist, TR-FRET", "test system": "CHO", "quantity": "Emax", "result": "105%"}
{"Compound": "Cc1nc2c(=O)n(C)c(=O)nc-2n(C)n1", "target": "Protein disulfide-isomerase (P4HB, Homo sapiens, UniProt P07237)", "assay": "thermal stability, DSF", "setting": "1 µM", "quantity": "ΔTm", "result": "-1.43 °C"}
{"Compound": "CCOC(=O)C(CC)(CCCSCCOCCOCCNc1ccc([N+](=O)[O-])c2nonc12)NC(=O)c1ccc(C2CC2)c(Cc2ccc(F)cc2)n1 (racemic)", "target": "Cnr2", "assay": "cAMP, agonist", "quantity": "Emax", "result": "123%"}
{"Compound": "Cn1cc(-c2cc(F)cc(N3CCn4c(cc5c4CCCC5)C3=O)c2CO)cc(Nc2ccc(N3CCN(C4COC4)CC3)cn2)c1=O", "target": "Platelet-derived growth factor receptor alpha (PDGFRA, Homo sapiens, UniProt P16234)", "assay": "enzyme activity, inhibitor", "setting": "0.1 µM", "quantity": "inhibition", "result": "23%"}
{"Compound": "CCCCOc1ccc([C@@H](CO)C(=O)N[C@H](C)c2ccccc2)cc1", "target": "G protein-coupled receptor 88", "assay": "cAMP, agonist, TR-FRET", "test system": "CHO", "quantity": "Emax", "result": "100%"}
